Data as given in ChEMBL document CHEMBL4616602, “Design and biological evaluation of tetrahydropyridine derivatives as novel human GPR119 agonists” (Bioorg Med Chem Lett, 2020).
In brackets after ≈: the same amount, converted by molar mass. Activity calls are given as the source filed them. No cut-off for these calls is given here.

Experiments:
[1] = target: T1, Glucose-dependent insulinotropic receptor (Homo sapiens) (UniProt Q8TDV5); experiment: Agonist activity at GPR119 (unknown origin) assessed as increase in cAMP level at 10 uM by cAMP HTRF assay relative to oleoylethanolamide; type: functional
T1 sequence (whole entry): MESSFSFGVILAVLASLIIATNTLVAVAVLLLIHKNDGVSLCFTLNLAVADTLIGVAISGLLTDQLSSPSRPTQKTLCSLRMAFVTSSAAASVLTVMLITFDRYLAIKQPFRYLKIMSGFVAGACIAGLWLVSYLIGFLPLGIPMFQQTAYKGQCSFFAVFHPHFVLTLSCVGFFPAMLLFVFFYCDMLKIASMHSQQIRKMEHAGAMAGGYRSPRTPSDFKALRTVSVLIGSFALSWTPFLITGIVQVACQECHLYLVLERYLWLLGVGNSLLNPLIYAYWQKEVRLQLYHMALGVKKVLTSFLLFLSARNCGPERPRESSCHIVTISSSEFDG
Outline: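 Cell-based GPR119 agonism at a single 10 μM concentration. Response is expressed as percent of the maximal efficacy of the reference agonist oleoylethanolamide (OEA). Values are means.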

[2] = target: T2, Glucose-dependent insulinotropic receptor (Homo sapiens, UniProt Q8TDV5); experiment: Agonist activity at GPR119 (unknown origin) assessed as increase in cAMP level by cAMP HTRF assay; type: functional
T2 sequence (Q8TDV5 whole entry): T1 sequence (whole entry)
Outline: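 Cell-based GPR119 agonist assay with a top test concentration of 10 μM. EC50 values are reported as means.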

Mus musculus [3] = experiment: Hypoglycemic activity in C57BL/6 mouse assessed as reduction in blood glucose AUC at 100 mg/kg, po measured after 2 hrs by glucose challenge by OGTT relative to control; type: functional; set-up: scale not given: the % may be the effect or the level left
Outline: (§1)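 Normal male C57BL/6J mice received vehicle or compound at 20, 50 or 100 mg/kg, then a glucose challenge of 2 g/kg (10 ml/kg). Blood glucose was followed over 0–120 min and AUC0–120 min calculated. Mean ± SD, n=6, versus vehicle group.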

Mus musculus [4] = experiment: Hypoglycemic activity in C57BL/6 mouse assessed as reduction in blood glucose AUC at 20 and 50 mg/kg, po measured immediately by glucose challenge by OGTT relative to control; type: functional; set-up: scale not given: the % may be the effect or the level left; outline: as §1
Mus musculus [5] = experiment: Hypoglycemic activity in C57BL/6 mouse assessed as reduction in blood glucose AUC at 20 and 50 mg/kg, po measured after 2 hrs by glucose challenge by OGTT relative to control; type: functional; set-up: scale not given: the % may be the effect or the level left; outline: as §1
Mus musculus [6] = experiment: Hypoglycemic activity in C57BL/6 mouse […] model assessed as reduction in blood glucose AUC at 20 mg/kg, po administered for 28 days and measured after 2 hrs on day 28 by glucose challenge by OGTT relative to control; type: functional; set-up: scale not given: the % may be the effect or the level left
Outline: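 Diet-induced obese mice were dosed with 20 mg/kg repeatedly for 28 days. On day 28 an OGTT (2 g/kg glucose) was run with blood glucose tracked over 0–120 min and AUC0–120 min derived. Fasting glucose was also taken at day 28. Mean ± SD, n=6, versus vehicle.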

[7] = Toxicity in C57BL/6 mouse […] model assessed as reduction in food intake at 20 mg/kg, po observed for 4 weeks; type: organism-based; conditions: in vivo, 672 h
Outline: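 Diet-induced obese mice were treated at 20 mg/kg for 4 weeks, and average food intake was recorded over the treatment period. Mean ± SD, n=6, compared with vehicle.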

Mus musculus [8] = experiment: Antidiabetic activity in C57BL/6 mouse […] model assessed as reduction in body weight gain at 20 mg/kg, po administered for 4 weeks and measured on day 28; type: functional, organism-based
Outline: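 Diet-induced obese mice were given 20 mg/kg for 4 weeks, with body weight recorded through day 28. Mean ± SD, n=6, versus vehicle group.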

[9] = Solubility of compound; type: physicochemical
Outline: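 Aqueous solubility (logS and mg/ml) was calculated in silico, not measured experimentally.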

| Compound | Emax [1] [%] | EC50 [2] [nM] | other results |
| --- | --- | --- | --- |
| CCc1cnc(N2CCC(c3nc(COc4ccc(-n5cnnn5)cc4)cs3)CC2)nc1 [MBX-2982] | 113 | 3.9 | Activity (Mus musculus [3]): 29.22%; Activity (Mus musculus [4]): 18.47%; Activity (Mus musculus [5]): 26.72%; Activity (Mus musculus [6]): 23.61%; Activity [7]: Non-Toxic; Activity (Mus musculus [8]): Active; solubility [9]: 37 µg/mL (≈ 82.5 µM) |
| CCc1ccc(N2CC=C(c3nc(COc4ccc(-n5cnnn5)cc4F)cs3)CC2)nc1 | 89.6 | – | – |
| CC(C)(C)OC(=O)N1CC=C(c2nc(COc3ccc(-n4cnnn4)cc3Cl)cs2)CC1 | 94.4 | 107 | – |
| CCc1cnc(N2CC=C(c3nc(COc4ccc(S(C)(=O)=O)cc4)cs3)CC2)nc1 | 105 | 70.5 | – |
| CC(C)(C)OC(=O)N1CC=C(c2nc(COc3ccc(C(C)(C)C)cc3C(C)(C)C)cs2)CC1 | 1.7 | – | – |
| COc1ccc(-n2cnnn2)cc1OCc1csc(C2=CCN(C(=O)OC(C)(C)C)CC2)n1 | 8.4 | – | – |
| CCc1cnc(N2CC=C(c3nc(COc4ccc(-n5cnnn5)cc4)cs3)CC2)nc1 | 110 | 4.9 | Activity (Mus musculus [3]): 35.05%; Activity (Mus musculus [4]): 20.11%; Activity (Mus musculus [5]): 26.77%; Activity (Mus musculus [6]): 34.8%; Activity [7]: Non-Toxic; Activity (Mus musculus [8]): Active; solubility [9]: 56 µg/mL (≈ 125 µM) |
| CC(C)(C)OC(=O)N1CC=C(c2nc(COc3ccc(-n4cnnn4)cc3F)cs2)CC1 | 105 | 108 | – |
| CC(C)(C)OC(=O)N1CC=C(c2nc(COc3ccc(C4CCCCC4)cc3)cs2)CC1 | 19.7 | – | – |
| CCc1cnc(N2CC=C(c3nc(COc4ccc(-n5cnnn5)cc4Cl)cs3)CC2)nc1 | 109 | 10.2 | Activity (Mus musculus [3]): 12.11% |
| CCc1ccc(N2CC=C(c3nc(COc4ccc(-n5cnnn5)cc4Cl)cs3)CC2)nc1 | 72.7 | – | – |
| CCc1ccc(N2CC=C(c3nc(COc4ccc(-n5cnnn5)cc4)cs3)CC2)nc1 | 78.5 | – | – |
| CCc1cnc(N2CC=C(c3nc(COc4ccc(-n5cnnn5)cc4F)cs3)CC2)nc1 | 115 | 8.8 | Activity (Mus musculus [3]): 26.81%; Activity (Mus musculus [4]): 1.2%; Activity (Mus musculus [5]): 14.16% |

Further lines, with some results ahead:

| Emax [1] [%] | EC50 [2] [nM] | Compound | other results |
| --- | --- | --- | --- |
| 62.5 | – | CCCC(=O)c1ccc(OCc2csc(C3=CCN(C(=O)OC(C)(C)C)CC3)n2)cc1 | – |
| 35.5 | – | CC(C)(C)OC(=O)N1CC=C(c2nc(CNc3ccc(-n4cnnn4)cc3)cs2)CC1 | – |
| -6.25 | – | COc1ccc(NCc2csc(C3=CCN(C(=O)OC(C)(C)C)CC3)n2)cc1OC | – |
| 71.5 | – | CCc1ccc(N2CC=C(c3nc(COc4ccc(S(C)(=O)=O)cc4)cs3)CC2)nc1 | – |
| 26 | – | CC(C)(C)OC(=O)N1CC=C(c2nc(CNc3ccc(S(C)(=O)=O)cc3)cs2)CC1 | – |
| 78 | 678 | CC(C)(C)OC(=O)N1CC=C(c2nc(COc3ccc(S(C)(=O)=O)cc3)cs2)CC1 | – |
| 11.5 | – | CC(C)(C)OC(=O)N1CC=C(c2nc(COc3ccc4c(c3)OCO4)cs2)CC1 | – |
| -2.16 | – | CC(C)(C)OC(=O)N1CC=C(c2nc(CNc3cc(C(F)(F)F)cc(C(F)(F)F)c3)cs2)CC1 | – |
| 5.25 | – | CC(C)(C)OC(=O)N1CC=C(c2nc(CNc3ccc(Cl)c(I)c3)cs2)CC1 | – |
| -14.2 | – | COc1ccc(Br)cc1OCc1csc(C2=CCN(C(=O)OC(C)(C)C)CC2)n1 | – |
| – | 930 | CCCCCCCC/C=C\CCCCCCCC(=O)NCCO [OLEOYLETHANOLAMIDE] | – |
| -7.44 | – | COc1ccc(NCc2csc(C3=CCN(C(=O)OC(C)(C)C)CC3)n2)c(OC)c1 | – |
| -7.34 | – | CC(C)(C)OC(=O)N1CC=C(c2nc(COc3ccc(Cl)cc3)cs2)CC1 | – |
| 95.4 | 113 | CC(C)(C)OC(=O)N1CC=C(c2nc(COc3ccc(-n4cnnn4)cc3)cs2)CC1 | – |
| 10.7 | – | COc1ccc(OCc2csc(C3=CCN(C(=O)OC(C)(C)C)CC3)n2)cc1OC | – |
| -5.65 | – | COc1ccc(C(C)=O)cc1OCc1csc(C2=CCN(C(=O)OC(C)(C)C)CC2)n1 | – |
| 13 | – | COC(=O)c1sccc1NCc1csc(C2=CCN(C(=O)OC(C)(C)C)CC2)n1 | – |
| -2.17 | – | CC(C)(C)OC(=O)N1CC=C(c2nc(COc3cccc(-n4cnnn4)c3)cs2)CC1 | – |
| 7.04 | – | CC(C)(C)OC(=O)N1CC=C(c2nc(COc3ccc(OC(F)(F)F)cc3)cs2)CC1 | – |
